According to ChEMBL document CHEMBL4513216, “Probing the Open Global Health Chemical Diversity Library for Multistage-Active Starting Points for Next-Generation Antimalarials” (ACS Infect Dis, 2020):

Experiment: Toxicity liver stage against HepG2, at 10uM
Assay type: cell-based
Design: test concentration 10 uM, cell line HepG2-A16-CD81EGFP
Conditions: human, HepG2-A16-CD81EGFP cells; read-out: INHIBITION
Procedure, shortened: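 Uninfected HepG2-A16-CD81EGFP cells, 3 × 10^3 per well, 1536-well, plated on prespotted compound at 10 μM final, parasite-free screening media added to match infected plates; puromycin 10 μM positive, DMSO 0.5% negative; run in parallel with 48 h PbLuc assay at 37 °C, 5% CO2; viability by CellTiter-Glo luminescence, normalized to controls.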

Structure (SMILES)	cytotoxicity at 10 µM
CC(C)(C)n1ncc2c(=O)n(CC(=O)NCc3ccccc3)cnc21	42%
Fc1ccc(Sc2ccccc2CNC2=NCCN2)cc1	18.9%
CCS(=O)(=O)N1CCc2ccc(NC(=O)Nc3cccc(C)c3)cc21	42.3%
CCc1ccc(S(=O)(=O)NCC2CCN(c3cnccn3)CC2)s1	7.69%
Cn1nc(N2CCCC(C(=O)Nc3nc4ccccc4s3)C2)ccc1=O (stereo not given)	27.6%
CC(C)(C)NC(=O)N1CCC(Oc2ccc(C(F)(F)F)cn2)CC1	6.91%
CC(C)Nc1nc2c(c(NC3CC3)n1)CN(C(=O)Cc1ccsc1)CC2	10.4%
Cc1cnc(NC2CCc3c(ccc(=O)n3CC3CC3)C2)nc1 (stereo not given)	-137%
COCCN1C[C@H]2CCN(c3ncccn3)CC[C@H]2S1(=O)=O	-2.2%
CC(C)c1ccc(NC(=O)Cn2cc(I)cn2)cc1	2.77%
O=C(Nc1ccc(Cl)cn1)c1nn(C2CCS(=O)(=O)C2)c2c1CCCC2 (stereo not given)	1.61%
CC(Cn1cc(Br)cn1)C(=O)Nc1ccc(Br)cn1 (stereo not given)	73.3%
Cc1ccc(NC(C)(C)c2nnnn2-c2ccc(Cl)cc2)c(C)c1	55.4%
CC(C)c1ccc(OCn2ccc(C(=O)N3CCCC3)n2)cc1	12.7%
Cc1ccc(-c2noc(C3CCN3C(=O)c3cc[nH]n3)n2)s1 (stereo not given)	8.47%
CC(C)CNc1cc(-c2c[nH]nc2C2CCN(C(=O)C3CC3)C2)ccn1 (stereo not given)	83.8%
Cc1cc(Cc2cccc(C(F)(F)F)c2)cc(C2CCCNC2)n1 (stereo not given)	-2.34%
Cc1cc(CN2CCc3nc(-c4ccncc4)nc(O)c3CC2)c(C)s1	3.27%
CCn1ccc(-c2cc(NCCCOc3ccccc3C)nc(C)n2)n1	-5.28%
CCc1c(C)nc2cc(C3CCN(CCc4ccccc4)C3)nn2c1O (stereo not given)	-20.1%
CNc1cccc(C2CCCN(C(=O)Cc3ccccc3)C2)n1 (stereo not given)	-6.5%
CN(C)S(=O)(=O)N1CCCC(c2cccc(Cc3ccc(Cl)cc3)n2)C1 (stereo not given)	56%

Structure (SMILES)	cytotoxicity at 10 µM
CC(C)c1nc2n(n1)CC(Nc1ncnc3ccccc13)CC2 (stereo not given)	-0.95%
O=C1NCCCCC1SCc1coc(-c2ccc(F)cc2)n1 (stereo not given)	47.5%
Cc1cnn(C2CN(C(C)c3nc(-c4ccccc4)no3)C2)c1 (stereo not given)	-2.21%
Cc1ccc(OCCCC(=O)Nc2nonc2C)cc1C	7.03%
CC(Cc1ccco1)NC(=O)NCc1ncnn1C (stereo not given)	2.02%
CC1CCN(C(=O)CSCCN2CCOCC2)CC1	1.89%
Clc1cccc(C(NCc2ncc[nH]2)c2ccccn2)c1 (stereo not given)	0.863%
CC(C)(C)n1ncc(NCC(O)c2ccccc2C(F)(F)F)c(Cl)c1=O (stereo not given)	53.6%
COCC(O)CN(C)c1cc(C(F)(F)F)nc(-c2cccnc2)n1 (stereo not given)	7.02%
NC(=O)c1ccc(N2CCN(Cc3ccc(F)cc3Cl)CC2)nn1	62.6%
CCN1CC(CN(C)c2cc(C)nc(N)n2)Oc2ccccc21 (stereo not given)	38.8%
N#Cc1c(Cl)nsc1NCc1cccnc1OC1CCCC1	27.1%
CCn1nc(C)cc1C(=O)OCCNc1ncnc2ccccc12	61.8%
CC(C)C(C)(C#N)NC(=O)CN1CCCN(Cc2ccccc2F)CC1 (stereo not given)	-5.84%
Cc1ccc(S(=O)(=O)N2CCN(CCCn3ccnc3)CC2)cc1	-13.5%
NC(=O)c1ccc(N2CCCCC2)c(NC(=O)c2cc(Br)ccc2Cl)c1	59.6%
COC(=O)C(C)(C)NC(=O)C1CC(=O)N(C2CC2)C1 (stereo not given)	-139%
CC(C)c1ccc(C(CN)N2CCc3sccc3C2)cc1 (stereo not given)	1.66%
COc1ccc(C(=O)NCCCOC(C)c2ccccc2)c(OC)c1 (stereo not given)	-17.3%
Cc1cnn(-c2cccc(N3CCN(c4cc(C)nc(C)n4)CC3)n2)c1	7.82%
COCCN(C)c1ccc(NCc2ccsc2)nc1	-5.2%
O=C(C[S+]([O-])Cc1ccc(F)cc1)N1CCc2sccc2C1 (stereo not given)	-3.86%

Structure (SMILES)	cytotoxicity at 10 µM
COc1cc(CNc2nncs2)cc(OC)c1OC	18.7%
COc1ccccc1C1(CNc2snc(Cl)c2C#N)CCCC1	31.6%
NC(=O)c1nc2c(s1)CCN(C(=O)Nc1cccc(Cl)c1)CC2	6.64%
O=C1N(Cc2ccc(F)c(F)c2)CCCC12CCN(C1CCCCC1)C2 (stereo not given)	-0.268%
Cc1nc(C)c(CCN2CCC(Oc3ccccc3F)CC2)s1	42.9%
CCCc1nc(C(=O)NCCN2CCC(c3ccccc3C)C2)cs1 (stereo not given)	-37.9%
CCNc1ncc(C(=O)NC2CCc3ccccc3C2)cn1 (stereo not given)	82.6%
COc1cccc(OCC2CCCN(C(=O)CCn3ccnc3)C2)c1 (stereo not given)	-19.8%
CCc1cc(N2CCN(c3ccc(Cl)cn3)CC2)n2nccc2n1	23.1%
CC(C)c1ccc(CN2C(=O)C3(CCNCC3)Nc3ccccc32)cc1	-9.81%
N#Cc1cccnc1N1CCCC(CO)(Cc2ccc(F)cc2)C1 (stereo not given)	3.3%
COc1cccc(CCC2CCCN(C(=O)c3cnccn3)C2)c1 (stereo not given)	13.7%
CN(C)CCNc1ccc(-c2nc(-c3ccccc3F)no2)cn1	9.34%
CC(C)[C@H](C)NC1CCN(c2ccc(-c3cscn3)cc2)CC1	-50.8%
Cc1ccccc1-c1noc(-c2ccc(N(C)C3CCOCC3)nc2)n1	2.65%
CC(=O)N1CCN(Cc2cccc3c2sc2ccccc23)CC(O)C1 (stereo not given)	-12.9%
Cc1nn2cc(CCNC(=O)c3cc(C(C)C)nn3C)nc2s1	34.9%
Cc1nc(N2CCC3(CCCN(CC4CC4)C3=O)C2)c2sccc2n1 (stereo not given)	42%
CCCOc1ccccc1CCCNc1ncnc2oc(C)nc12	22.4%
COCC1(Nc2nc(C)nc3c2cnn3C)CCCC1	37.4%
Cc1cc(C2CCC2)nc(N2CCN(Cc3nccn3C)CC2)n1	-6.86%
CC(C)Cc1nc(CN2CCc3onc(-c4cccc(F)c4)c3C2)no1	2.3%

Structure (SMILES)	cytotoxicity at 10 µM
CC(C)Oc1ccc(CN2CCCC(N3CCOCC3)C2)cc1CO (stereo not given)	1.48%
CSC(C)Cc1c(-c2ccccc2)ncn1CCCNc1cccnc1 (stereo not given)	15.1%
Cc1nonc1CN(C)c1nc(-c2cccnc2)nc2c1CCNC2	4.05%
Cc1nc(NCCc2noc(C3CCCO3)n2)c2sccc2n1 (stereo not given)	53.6%
CNc1nc(C)cc(NC2CCCN(C3Cc4ccccc4C3)C2)n1 (stereo not given)	12.5%
Clc1cccc(C2CCN(c3ncnc4c3CCNC4)C2)c1 (stereo not given)	50%
CCc1cc(N(C)Cc2cc[nH]n2)n2nc(C)c(C)c2n1	24%
Cc1nc(CCN2CCC(Oc3ccccc3F)CC2)c(C)s1	7.08%
CCCN1CCC(NC(=O)c2csc(C)c2-c2ccccc2)CC1	-133%
Cc1ccc2c(c1)c(CNC(=O)C1CC(=O)N(CCN(C)C)C1)nn2C (stereo not given)	1.66%
CN(C)c1nc2c(c(N3CCC4(CC3)CNC(=O)C4)n1)CCCC2	0.995%
CCCn1cc(-c2ccnc(NC3CCc4ccccc43)n2)c(C)n1 (stereo not given)	10.1%
Cc1cc(C(=O)N2CCOC(c3ccc(Cl)c(Cl)c3)C2)[nH]n1 (stereo not given)	4.55%
Cc1ccccc1N1CCCN(c2ccncn2)CC1	24.9%
Cc1csc2ncnc(N3CCC(Cn4cc(C(C)(C)N)nn4)CC3)c12	25.5%
Nc1nc(CCC(=O)N2CCOC(CC3CCCCC3)C2)cs1 (stereo not given)	-9.18%
CN(C)S(=O)(=O)N1CCCC(c2cccc(Cc3ccccc3)n2)C1 (stereo not given)	20.5%
CCS(=O)(=O)N1CCC(NC(=O)c2cc3ccccc3cc2O)CC1	-2.1%
Cn1cc(NS(=O)(=O)c2ccc3c(c2)CCCC3)ccc1=O	40.7%
COC(=O)c1ccc(N2CCN(C(=O)c3cccnc3)C(C)C2)cc1 (stereo not given)	4.54%
COc1ccc(C2=CCN(C(=O)CN(CC(N)=O)C(C)C)CC2)cc1	23.3%
CCc1nc(CN2CCCN(c3nn4cc(C)nc4s3)CC2)no1	-14.7%

Structure (SMILES)	cytotoxicity at 10 µM
Cc1cc(C)c(CNC(=O)N2CCCC2c2cc(C)on2)c(=O)[nH]1 (stereo not given)	1.1%
CC(NC(=O)NCc1cc(Br)cs1)c1ccccn1 (stereo not given)	-17.6%
O=C(NCC(=O)N1CCCc2ccccc21)c1c(O)cc(F)cc1F	28.6%
COc1cccc(CN2CCN(c3ccc4nncn4n3)C(C)C2)c1 (stereo not given)	38.3%
Cc1noc(NC(=O)c2ccc(Br)s2)n1	-1.35%
Cc1cc(CN2CCN(C(c3ccccc3)c3ccccc3)CC2)no1	-6.56%
CN(C)c1ccc(CN(CCCn2ccnc2)Cc2c[nH]cn2)cc1	-1.34%
Cc1cccc(Nc2cc(C3CCCN(CC(N)=O)C3)ccn2)n1 (stereo not given)	12.3%
Fc1cccc(O[C@@H]2C[C@H]3CN(Cc4ccccn4)CCN3C2)c1	-154%
c1cnc(N2CCC3(CCCN(Cc4ccncc4)C3)CC2)nc1	-91.6%
CC(C)NC1CCc2[nH]c(=O)ccc2C1 (stereo not given)	3.64%
Cc1csc(CN2CC[C@H]3O[C@H](C(=O)Nc4cccnc4)CC[C@H]32)n1	-47.1%
O=C(c1ccsc1)N1C[C@@H]2OCCN(CCN3CCCC3)[C@@H]2C1	-73.7%
Cc1ccc(O[C@@H]2C[C@H]3CN(C(=O)Cc4ccccn4)CCN3C2)cc1	-59%
CCCN1CCC(c2nc3ccc(-c4cccc(OC)c4)cn3n2)CC1	-113%
Fc1cccc(CN2CCOC3(COCCN(CC4CC4)C3)C2)c1 (stereo not given)	-111%
c1ccc(OC2COC3(CCN(Cc4ccccn4)CC3)C2)cc1 (stereo not given)	-69.2%
CCc1ccc(CN2C[C@@H]3OCCN(c4ccnc(N(C)C)n4)[C@@H]3C2)o1	61.8%
COCCO[C@H]1CCN(c2cc(OC)ncn2)[C@H]1Cc1cccnc1	-140%
CN1CCC(c2nnc3ccc(C(=O)N4CCCCC4)cn23)C1 (stereo not given)	-167%
Cc1cccc(COc2ccc(C(C)N)cc2)c1 (stereo not given)	-1.79%
CN(C)C(=O)N1CC2(CCNCC2)c2cc(Cl)ccc21	-69.8%
